Experimental data gathered from unrelated publications.
Compare with care: the assays were run in different laboratories.
Target: Serine/threonine-protein kinase pim-2 (PIM2, Homo sapiens, UniProt Q9P1W9)

SMILES | assay | setting | quantity | result
CNC(=O)Nc1ccc2c(c1)CC[C@@]21OC(=O)N(CC(=O)N(Cc2ccc(F)cc2)[C@@H](C)C(F)(F)F)C1=O | cell-free assay, competition with immobilised ligand | 1 µM | remaining binding | 98%
Cc1ccc(Nc2nccc(N(C)c3ccc4c(C)n(C)nc4c3)n2)cc1S(N)(=O)=O | enzyme activity, inhibitor | 0.5 µM | remaining activity | 101%
CNC(=O)c1cc(Oc2ccc(NC(=O)Nc3ccc(Cl)c(C(F)(F)F)c3)cc2)ccn1 | enzyme activity, inhibitor | 10 µM | inhibition | 9%
O=C1NC(c2ccccn2)Sc2ccccc21 (stereo not shown) | cell-free assay, competition with immobilised ligand | 1 µM | remaining binding | 88%
CCOc1cc(-c2nncn2C)ccc1Nc1ncc2cc(C)nc(NCC(C)(C)C)c2n1 | enzyme activity, inhibitor, FRET | 1 µM | inhibition | < 15%
CC(=O)N1CCC(c2ccc(C(=O)NC(=N)N)cc2C(F)(F)F)CC1 | cell-free assay, competition with immobilised ligand | 1 µM | remaining binding | 100%
CC(C)(C)c1nc(-c2cccc(NS(=O)(=O)c3c(F)cccc3F)c2F)c(-c2ccnc(N)n2)s1 | enzyme activity, inhibitor, radiometric | 1 µM | remaining activity | 77%
Cc1cc(NC(=O)c2cccc3cc(-c4cccc5[nH]nc(N)c45)ccc23)ccc1F | enzyme activity, inhibitor | 0.1 µM | activity vs control | 87%
Cc1cnc(NC2CCOCC2)nc1-n1cnc(C(=O)NC(CN)c2cc(F)cc(Cl)c2)c1 (stereo not shown) | enzyme activity, inhibitor, radiometric | 1 µM | remaining activity | 100%
CNc1cccc2cc(C(=O)Nc3ccc(C(=O)O)cc3)c(=O)[nH]c12 | enzyme activity, inhibitor | 10 µM | inhibition | 13%
COc1cc(/C=C/C(=O)CC(=O)/C=C/c2ccc(O)c(OC)c2)ccc1O | enzyme activity, inhibitor | 1 µM | activity vs control | 74%
Oc1cccc(-c2nc(N3CCOCC3)c3oc4ncccc4c3n2)c1 | enzyme activity, inhibitor | 10 µM | remaining activity | 90%
CCC(=O)N[C@H]1CC[C@@H](C(=O)N(C)c2ccc(-c3nc4ccccc4o3)cc2)C1 | cell-free assay, competition with immobilised ligand | 1 µM | remaining binding | 100%
O=C1Nc2ccc(Cl)cc2C1=Cc1cc(Cl)c(O)c(Cl)c1 | cell-free assay | 0.5 µM | remaining signal | 48.6%
FC(F)(F)Oc1cccc(-c2cnc3ccc(-c4ccncc4)nn23)c1 | enzyme activity, inhibitor, radiometric | 1 µM | activity vs control | 88%
O=C(Nc1cccnn1)N1CC(C/C=C/c2cncc(Oc3ccc(C(F)(F)F)cn3)n2)C1 | cell-free assay, competition with immobilised ligand | 1 µM | remaining binding | 100%
O=C(Nc1cnn(-c2csc(C(=O)NC3COC3)c2)c1)Nc1ccccc1Cl | enzyme activity, inhibitor | 5 µM | remaining activity | 96.4%
CS(=O)(=O)Nc1cccc(-c2csc(NC(=O)CSc3nc4nccnc4c(=O)n3CCc3ccccc3)n2)c1 | enzyme activity, inhibitor | 10 µM | inhibition | -8%
FC(F)(F)c1ccc2c(c1)nc(-c1cccnc1)n2C1CC1 | cell-free assay, competition with immobilised ligand | 1 µM | remaining binding | 100%
Nc1nc(NC2CCCCC2)sc1C(=O)c1ccccc1 | enzyme activity, inhibitor | 10 µM | remaining activity | 94%
COc1cc2ncnc(Nc3ccc(Oc4ccccc4)c(C)c3C)c2cc1OC | enzyme activity, inhibitor | 1 µM | inhibition | -2%
O=C1NC(=O)c2cc(Nc3ccc(F)cc3)c(Nc3ccc(F)cc3)cc21 | cell-free assay | 0.5 µM | remaining signal | 98.6%
